Results as given in ChEMBL document CHEMBL2169814, “Structure-based design, synthesis, and characterization of dual hotspot small-molecule HIV-1 entry inhibitors” (J Med Chem, 2012).
Calls of active or inactive are those of the source. The calls are words filed in the database; no cut-off is given here.

Columns and labels:
[1] = tested on: Human immunodeficiency virus 1; assay: Antiviral activity against HIV-1 YU2 infected in canine Cf2Th-CCR5 cells assessed as activation of viral infectivity after 2 to 4 hrs by luminometer relative to NBD-556; format: functional, organism-based
[2] = Inhibition of recombinant HIV-1 YU2 envelope glycoprotein-120 assessed as inhibition of viral entry in canine Cf2Th cells expressing CD4/CCR5 after 2 to 4 hrs by luciferase activity based luminescence assay; format: cell-based, Human immunodeficiency virus 1
How it was run: (§1)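 Single-round luciferase-encoding recombinant HIV-1 pseudotyped with wild-type or mutant YU2 Env, made in 293T cells and dosed by RT units. Cf2Th/CD4-CCR5 cells seeded 24 h before. […] Cells lysed by freeze-thaw; luciferase read by luminometer.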

[3] = Inhibition of ampotrophic murine leukemia virus envelope glycoprotein assessed as inhibition of viral entry in canine Cf2Th cells expressing human CD4 and CCR5 after 2 to 4 hrs by luciferase activity based luminescence assay
[4] = tested on: Human immunodeficiency virus 1; assay: Increase in binding of full length of HIV1 YU2 gp120 expressed into 17b in canine Cf2Th-CCR5 by SPR assay
[5] = tested on: Human immunodeficiency virus 1; assay: Increase in binding of minimal core of HIV1 YU2 gp120 into 17b in canine Cf2Th-CCR5 by SPR assay
[6] = tested on: Human immunodeficiency virus 1; assay: Antiviral activity against HIV-1 YU2 infected in canine Cf2Th-CCR5 cells assessed as activation of viral infectivity after 2 to 4 hrs by luminometer relative to TS-II-224; format: functional, organism-based
[7] = Inhibition of recombinant HIV-1 KB9 envelope glycoprotein-120 assessed as inhibition of viral entry in canine Cf2Th cells expressing CD4/CCR5 after 2 to 4 hrs by luciferase activity based luminescence assay; format: cell-based, Human immunodeficiency virus 1
How it was run: (§2)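 Single-round luciferase-reporter viruses were made in 293T cells with Gag-Pol packaging and Env plasmids (A-MLV Env plus rev), then normalized by RT activity. […] Cf2Th/CD4-CCR5 or CD4-CXCR4 targets were exposed for 2–4 h, cultured 48 h, lysed by freeze-thaw, and luciferase was read.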

[8] = Inhibition of recombinant HIV-1 89.6 envelope glycoprotein-120 assessed as inhibition of viral entry in canine Cf2Th cells expressing CD4/CCR5 after 2 to 4 hrs by luciferase activity based luminescence assay; format: cell-based, Human immunodeficiency virus 1; how it was run: as §2
[9] = Inhibition of recombinant HIV-1 JRFL envelope glycoprotein-120 assessed as inhibition of viral entry in canine Cf2Th cells expressing CD4/CCR5 after 2 to 4 hrs by luciferase activity based luminescence assay; format: cell-based, Human immunodeficiency virus 1; how it was run: as §2
[10] = Inhibition of recombinant HIV-1 ADA envelope glycoprotein-120 assessed as inhibition of viral entry in canine Cf2Th cells expressing CD4/CCR5 after 2 to 4 hrs by luciferase activity based luminescence assay; format: cell-based, Human immunodeficiency virus 1; how it was run: as §2
[11] = Inhibition of recombinant HIV-1 HXBc2 envelope glycoprotein-120 assessed as inhibition of viral entry in canine Cf2Th cells expressing CD4/CCR5 after 2 to 4 hrs by luciferase activity based luminescence assay; format: cell-based, Human immunodeficiency virus 1; how it was run: as §2
[12] = tested on: Human immunodeficiency virus 1; assay: Antiviral activity against HIV-1 clade C Env pseudovirus assessed as geometric mean titer for virus neutralization to infect human TZM-bl cells by luciferase assay; format: functional, organism-based
How it was run: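 Env-pseudoviruses were made in 293T cells cotransfected with rev/env plasmid and the env-deficient pSGΔ3env backbone, then harvested at 2 days. Virus (MOI ~0.01–0.1) was preincubated 30 min at 37°C with serially diluted compound in medium containing 10% DMSO, in duplicate, then used to infect TZM-bl cells. Luciferase read-out; IC50 from a 5-parameter Hill fit; geometric mean across isolates.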

[13] = tested on: Human immunodeficiency virus 1; assay: Antiviral activity against HIV-1 clade B Env pseudovirus assessed as geometric mean titer for virus neutralization to infect human TZM-bl cells by luciferase assay; format: functional, organism-based; conditions: Human immunodeficiency virus 1, clade B
How it was run: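 Env-pseudoviruses made in 293T cells co-transfected with rev/env plasmid and env-deficient backbone (pSGΔ3env); supernatants harvested at 2 days, filtered. Virus (MOI ~0.01–0.1) preincubated 30 min at 37°C with serially diluted reagent (media with 10% DMSO), duplicate wells, then used to infect TZM-bl cells. Luciferase read-out; 5-parameter hill fit gives IC50/IC80; geometric mean titer across isolates.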

[14] = Cytotoxicity against canine Cf2Th-CD4-CCR5 assessed as cell viability at 1 to 100 uM after 48 hrs by luminometer; format: cell-based, Canis lupus familiaris; conditions: dog, thymocyte
How it was run: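 Cf2Th/CD4-CCR5 cells were seeded at 6×10^3/well 24 h ahead and exposed to compound at 1–100 μM (DMSO at 2% as control) for 2–4 h at 37°C. Medium was then topped up and cells were incubated 48 h at 37°C. After 30 min at room temperature, CellTiter-Glo was added for 5–10 min, and luminescence was read for 5 s.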

[15] = Binding affinity to HIV-1 YU2 gp120 at 80 to 130 uM by VP-ITC analysis; design: species or system Human immunodeficiency virus 1
[16] = tested on: Envelope glycoprotein gp160 (Human immunodeficiency virus type 1 group M subtype B (isolate HXB2)(HIV-1)), P04578 [S375W]; assay: Inhibition of recombinant HIV-1 YU2 envelope glycoprotein-120 S375W mutant assessed as inhibition of viral entry in canine Cf2Th cells expressing CD4/CCR5 after 2 to 4 hrs by luciferase activity based luminescence assay; format: cell-based; conditions: Human immunodeficiency virus 1; how it was run: as §1
[17] = tested on: Human immunodeficiency virus 1; assay: Antiviral activity against HIV-1 YU2 infected in canine Cf2Th-CCR5 cells assessed as activation of viral infectivity after 2 to 4 hrs by luminometer relative to JRC-I-191; format: functional, organism-based

Row | SMILES | Activity [1] | IC50 [2] [µM] | IC50 [3] [µM] | Activity [4] | Activity [5] | Activity [6] | IC50 [7] [µM] | IC50 [8] [µM] | IC50 [9] [µM] | IC50 [10] [µM] | IC50 [11] [µM] | Activity [12] | IC50 [13] [µM] | Activity [14] | Kd [15] [µM] | Activity [16] | Activity [17]
1 | CC1(C)CC(NC(=O)C(=O)Nc2ccc(Cl)c(F)c2)CC(C)(C)N1 | Active | 54.4 | > 100 |  |  |  |  |  |  |  |  |  |  |  |  |  | 
2 | N[C@H]1Cc2ccccc2[C@@H]1NC(=O)C(=O)Nc1ccc(Cl)c(F)c1 |  | 53.9 | 56.9 | Active | Active | Active | 50 | 50 | 50 | 50 | 50 |  |  |  |  |  | 
3 | N=C(N)N[C@H]1Cc2ccccc2[C@@H]1NC(=O)C(=O)Nc1ccc(Cl)c(F)c1.O=CO |  | 22.9 | > 100 | Active | Active | inactive |  |  |  |  |  | Active | 7.9 | Non-toxic | 0.25 | inactive | 
4 | N=C(N)N[C@@H]1Cc2ccccc2[C@H]1NC(=O)C(=O)Nc1ccc(Cl)c(F)c1 |  | 21.3 | > 100 | Active | Active | inactive |  |  |  |  |  | Active | 8.9 |  | 0.3 | inactive | 
5 | CN1C(C)(C)CC(NC(=O)C(=O)Nc2ccc(Cl)c(F)c2)CC1(C)C |  | 48.8 | 93.4 | Active | Active |  |  |  |  |  |  |  |  |  |  |  | Active
6 | CC1(C)CC(NC(=O)C(=O)Nc2ccc(Br)cc2)CC(C)(C)N1 | Active | > 100 | > 100 |  |  |  |  |  |  |  |  |  |  |  | 2.2 |  | 
7 | N[C@@H]1Cc2ccccc2[C@H]1NC(=O)C(=O)Nc1ccc(Cl)c(F)c1 |  | 86.9 | 85.9 | Active | Active | Active | 50 | 50 | 50 | 50 | 50 |  |  |  | 1.1 |  | 
8 | CC1(C)CC(NC(=O)C(=O)Nc2ccc(Cl)cc2)CC(C)(C)N1 |  | > 100 | > 100 |  |  |  |  |  |  |  |  | Active | 29.3 |  |  |  | 
